This is an account of results in ChEMBL document CHEMBL1125903, “New derivatives of kanamycin B obtained by modifications and substitutions in position 6". 1. Synthesis and microbiological evaluation” (1991).

Each structure is given as a SMILES string. ≈ marks a conversion by molar mass, not a printed value.

One test deals with Bacillus subtilis. In words: Minimum inhibitory concentration measured against Bacillus subtilis (ATCC 6633). Type of test: functional. The method in brief: (§1)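 Agar dilution MIC on Mueller-Hinton agar supplemented with CaCl2 and MgCl2 (NCCLS standards), 2-fold dilutions. Compounds tested as sulfate salts dissolved in sterile water; values expressed in mg/L of free base, with base content determined by 1H NMR. Spots of 10^4-10^5 CFU applied by multipoint inoculator. Growth read visually after 24 h at 37 °C.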

The test system of a further test is Enterococcus faecalis. In words: Minimum inhibitory concentration measured against […] faecalis (ATCC 19431). The test is classed as functional. Summed up: as §1
The subject of another test is Salmonella typhimurium. In words: Minimum inhibitory concentration measured against Salmonella Typhimurium (ATCC 14028). Type of test: functional, Salmonella enterica subsp. enterica serovar Typhimurium. As to conditions: Salmonella enterica. Summed up: as §1
The subject of a further test is Proteus vulgaris. In words: Minimum inhibitory concentration measured against Proteus vulgaris (ATCC 13315). The test is classed as functional. The method in brief:
as §1

In the next test the test system is Enterobacter cloacae. Nature of the test: Minimum inhibitory concentration measured against Enterobacter cloacae (ATCC 23355). The test is classed as functional. The method in brief:
as §1

For another test, the system named is Klebsiella aerogenes. Nature of the test: Minimum inhibitory concentration measured against Enterobacter aerogenes (ATCC 13048). Type of test: functional. Summed up: as §1
For test [1], the system named is Serratia marcescens. Nature of the test: Minimum inhibitory concentration measured against CDC 87457 strain. The test is classed as functional. Summed up:
as §1

The test system of another test is Escherichia coli. Nature of the test: Minimum inhibitory concentration measured against Escherichia coli (ATCC 25922). Type of test: functional. Summed up: as §1
Test [2] concerns Serratia marcescens. Nature of the test: Minimum inhibitory concentration measured against Serratia marcescens (ATCC 8100). The test is classed as functional. The method in brief:
as §1

The test system of a further test is Klebsiella pneumoniae. In words: Minimum inhibitory concentration measured against Klebsiella pneumoniae (ATCC 13883). The test is classed as functional. The method in brief: as §1
In test [3] the test system is Staphylococcus epidermidis. Nature of the test: Minimum inhibitory concentration measured against Staphylococcus epidermidis (ATCC 12228). The test is classed as functional. The method in brief:
as §1

The next test deals with Pseudomonas aeruginosa. Nature of the test: Minimum inhibitory concentration measured against Pseudomonas aeruginosa (NCTC 10701). Type of test: functional. The method in brief:
as §1

For a further test, the system named is Staphylococcus aureus. Nature of the test: Minimum inhibitory concentration measured against Staphylococcus aureus (ATCC 25923). Type of test: functional. The method in brief:
as §1

For the next test, the system named is Citrobacter freundii. In words: Minimum inhibitory concentration measured against Citrobacter freundii (ATCC 8090). Type of test: functional. Summed up: as §1

As usually defined, the MIC is the least concentration at which growth counts as inhibited. Read a high MIC as a less susceptible organism.

As to `NC[C@H]1O[C@H](O[C@H]2[C@H](O)[C@@H](O[C@H]3O[C@H](CO)[C@@H](O)[C@H](N)[C@H]3O)[C@H](N)C[C@@H]2N)[C@H](N)[C@@H](O)[C@@H]1O` [BEKANAMYCIN], the MIC against Bacillus subtilis was determined as 0.5 µg/mL (≈ 1.03 µM); against Enterococcus faecalis it was 16 µg/mL (≈ 33.1 µM); in the test on Salmonella typhimurium it was 1 µg/mL (≈ 2.07 µM); in the test on Proteus vulgaris, 0.25 µg/mL (≈ 0.517 µM); in the test on Enterobacter cloacae it was 0.25 µg/mL (≈ 0.517 µM); against Klebsiella aerogenes it was 0.5 µg/mL (≈ 1.03 µM). Further, the MIC is 1 µg/mL (≈ 2.07 µM) in the test on Serratia marcescens [1]; 1 µg/mL (≈ 2.07 µM) with Escherichia coli; 1 µg/mL (≈ 2.07 µM) in the test on Serratia marcescens [2]; 0.25 µg/mL (≈ 0.517 µM) in the test on Klebsiella pneumoniae; 0.25 µg/mL (≈ 0.517 µM) in test [3]; 32 µg/mL (≈ 66.2 µM) against Pseudomonas aeruginosa. In addition, the MIC against Staphylococcus aureus and against Citrobacter freundii was 0.5 µg/mL (≈ 1.03 µM) in each case.

Consider `CCCCCC(=O)N(CCCC)CC1OC(OC2C(NC(=O)OC(C)(C)C)CC(NC(=O)OC(C)(C)C)C(OC3OC(CNC(=O)OC(C)(C)C)C(O)C(O)C3NC(=O)OC(C)(C)C)C2O)C(O)C(NC(=O)OC(C)(C)C)C1O` (stereo not drawn), for which the MIC against Bacillus subtilis is > 64 µg/mL; with Enterococcus faecalis, > 64 µg/mL; against Salmonella typhimurium, > 64 µg/mL; in the test with Proteus vulgaris it was > 64 µg/mL; in the test with Enterobacter cloacae, 32 µg/mL (≈ 28.1 µM); against Klebsiella aerogenes, > 64 µg/mL. The MIC (in the test on Escherichia coli; against Serratia marcescens [2]; against Klebsiella pneumoniae; in [3]; in the test with Pseudomonas aeruginosa; with Staphylococcus aureus) was > 64 µg/mL throughout. For the same compound, the MIC against Citrobacter freundii is > 64 µg/mL.

Turning to `CCCSCC1OC(OC2C(NC(=O)OC(C)(C)C)CC(NC(=O)OC(C)(C)C)C(OC3OC(CNC(=O)OC(C)(C)C)C(O)C(O)C3NC(=O)OC(C)(C)C)C2O)C(O)C(NC(=O)OC(C)(C)C)C1O` (stereo not drawn), the MIC against Bacillus subtilis amounted to 4 µg/mL (≈ 3.84 µM); against Enterococcus faecalis it was 8 µg/mL (≈ 7.68 µM); against Salmonella typhimurium, 8 µg/mL (≈ 7.68 µM); against Proteus vulgaris, 1 µg/mL (≈ 0.959 µM); against Enterobacter cloacae it was 0.25 µg/mL (≈ 0.24 µM); against Klebsiella aerogenes, 4 µg/mL (≈ 3.84 µM). For the same compound, the MIC with Escherichia coli is 2 µg/mL (≈ 1.92 µM); against Serratia marcescens [2], > 64 µg/mL; with Klebsiella pneumoniae, 2 µg/mL (≈ 1.92 µM); in [3], 0.25 µg/mL (≈ 0.24 µM); against Pseudomonas aeruginosa, > 64 µg/mL; with Staphylococcus aureus it was 1 µg/mL (≈ 0.959 µM). It took 1 µg/mL (≈ 0.959 µM) to inhibit growth against Citrobacter freundii (MIC).

As to `CC(=O)N(C)CC1OC(OC2C(NC(=O)OC(C)(C)C)CC(NC(=O)OC(C)(C)C)C(OC3OC(CNC(=O)OC(C)(C)C)C(O)C(O)C3NC(=O)OC(C)(C)C)C2O)C(O)C(NC(=O)OC(C)(C)C)C1O` (stereo not drawn), the MIC in the test with Bacillus subtilis was 32 µg/mL (≈ 30.8 µM); with Enterococcus faecalis it was > 64 µg/mL; in the test with Salmonella typhimurium, 64 µg/mL (≈ 61.6 µM); against Proteus vulgaris, 8 µg/mL (≈ 7.7 µM); in the test on Enterobacter cloacae, 1 µg/mL (≈ 0.962 µM); against Klebsiella aerogenes, 32 µg/mL (≈ 30.8 µM). In addition, the MIC was 32 µg/mL (≈ 30.8 µM) against Escherichia coli; > 64 µg/mL in the test with Serratia marcescens [2]; 8 µg/mL (≈ 7.7 µM) with Klebsiella pneumoniae; 2 µg/mL (≈ 1.92 µM) in test [3]; > 64 µg/mL in the test on Pseudomonas aeruginosa; 4 µg/mL (≈ 3.85 µM) in the test on Staphylococcus aureus. For the same compound, in the test on Citrobacter freundii, the lowest concentration to inhibit growth (MIC) was 8 µg/mL (≈ 7.7 µM).
